In ChEMBL document CHEMBL1914456, “Design, synthesis and biological evaluation of mannosyl triazoles as FimH antagonists” (Bioorg Med Chem, 2011):
Converted amounts (≈) assume the structure as drawn.

Tests used:
[1] = biological target: Type 1 fimbrin D-mannose specific adhesin (Escherichia coli K-12, UniProt P08191); assay: (§1) Antagonist activity at Escherichia coli recombinant C-terminal 6His-tagged FimH-CRD with a C-terminal thrombin cleavage site expressed in Escherichia coli HM125 assessed as inhibition of streptavidin-horseradish peroxidase conjugated TM-PAA polymer binding after 3 hrs by spectrophotometry
Type 1 fimbrin D-mannose specific adhesin, sequence (P08191 whole entry): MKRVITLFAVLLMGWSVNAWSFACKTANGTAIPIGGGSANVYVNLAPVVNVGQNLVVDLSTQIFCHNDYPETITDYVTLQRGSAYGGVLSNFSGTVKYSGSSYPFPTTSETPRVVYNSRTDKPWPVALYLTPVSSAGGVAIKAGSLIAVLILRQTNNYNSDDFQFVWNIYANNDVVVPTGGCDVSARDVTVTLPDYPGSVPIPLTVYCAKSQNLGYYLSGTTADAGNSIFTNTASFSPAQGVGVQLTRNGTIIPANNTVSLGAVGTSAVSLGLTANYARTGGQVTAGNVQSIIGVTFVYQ
Summary of the method: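 Plates coated overnight at 4 °C with 10 µg/mL FimH-CRD-Th-6His in 20 mM HEPES, 150 mM NaCl, 1 mM CaCl2, pH 7.4, then blocked with 3% BSA for 2 h at 4 °C. Fourfold serial dilutions in buffer with 5% DMSO plus 0.5 µg/mL streptavidin-peroxidase TM-PAA polymer, 3 h at 25 °C. ABTS for 4 min, stopped with oxalic acid, OD 415 nm. Duplicates, repeated at least twice; n-heptyl α-D-mannoside on each plate; IC50 from curve fit.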

[2] = biological target: Type 1 fimbrin D-mannose specific adhesin (Escherichia coli K-12) (UniProt P08191); assay: as §1, with “Ratio of compound IC50 to n-heptyl alpha-D-mannopyranoside IC50 for” for “Antagonist activity at”
Type 1 fimbrin D-mannose specific adhesin (Escherichia coli K-12), sequence (P08191 whole entry): as above
Summary of the method: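 FimH-CRD-Th-6His from E. coli HM125, purified on Ni-NTA, coated at 10 µg/mL in assay buffer (20 mM HEPES, 150 mM NaCl, 1 mM CaCl2, pH 7.4) overnight at 4 °C. Wells blocked with 3% BSA for 2 h at 4 °C. Four-fold serial dilutions of compound in buffer with 5% DMSO were added with streptavidin-peroxidase-coupled TM-PAA polymer (0.5 µg/mL). Plates were incubated 3 h at 25 °C, 350 rpm. ABTS was developed 4 min, stopped with 2% oxalic acid, and read at 415 nm. Each compound was run in duplicate and repeated at least twice. IC50 is the concentration that halves maximal specific TM-PAA binding. rIC50 is compound IC50 divided by the IC50 of n-heptyl α-D-mannopyranoside run on the same plate.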

[3] = Octanol-phosphate buffer distribution coefficient, log D of the compound at pH 7.4 after 2 hrs by shake flask method using LC-MS analysis; format: physicochemical
Summary of the method: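 Miniaturized shake flask. Phosphate buffer (0.1 M, pH 7.4) and 1-octanol mutually saturated. Analyte at 1 µM in buffer, overlaid with octanol at two volume ratios chosen by ALOGPS-predicted logP, three determinations per ratio.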

[4] = Thermodynamic solubility of the compound at pH 6.5 after 24 hrs by shake flask method using LC-MS analysis; format: physicochemical; conditions: buffer, read-out: Therm_solubility
Summary of the method: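 1 mg solid shaken in 250 µL 50 mM phosphate buffer, pH 6.5: sonicated 15 min, shaken at 600 rpm and 25 °C for 2 h, then left 24 h. pH measured, then filtered by centrifugation. Filtrate diluted and quantified by LC-MS against a six-point calibration from 0.1 to 10 µg/mL.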

[5] = Permeability of the compound assessed as membrane retention at pH 5 to 7.4 after 16 hrs by PAMPA assay; format: ADME; conditions: pH 5, 16 h
Summary of the method: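 PAMPA sandwich: donor wells with compound solution, acceptor filter impregnated with GIT-0 lipid and filled with acceptor sink buffer. Incubated undisturbed for 16 h. Donor and acceptor samples quantified by UV spectroscopy and LC-MS; log Pe and membrane retention calculated from these.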

[6] = Antagonist activity at Escherichia coli […] FimH assessed as disaggregation of microorganism from guinea pig erythrocytes measured for 1400 secs by aggregometry; format: functional
Summary of the method: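 E. coli UTI89 and guinea pig erythrocytes (separated on Histopaque), each adjusted to OD600 of 4 (1.9 × 10⁸ CFU/mL and 2.2 × 10⁶ cells/mL). Aggregation read as optical density at 740 nm, 37 °C, stirring at 1000 rpm. Instrument calibrated with protein-poor plasma in PBS as 100% and protein-rich plasma with erythrocytes as 0%. Triplicates; IC50 from area under the disaggregation curve.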

Escherichia coli = assay: Ratio of compound IC50 to n-heptyl alpha-D-mannopyranoside IC50 for Escherichia coli […] FimH assessed as disaggregation of microorganism from guinea pig erythrocytes measured for 1400 secs by aggregometry

IC50 [1] [µM]	Ratio IC50 [2]	logD at 2 h [3]	solubility thermodynamic at 24 h [4] [µg/mL]	R% [5]	IC50 ([6]; read-out: IC50) [µM]	Ratio IC50 (Escherichia coli)	IC50 [6]	Compound
0.161	2.5	-0.05	2600 (≈ 7.08 mM)	7.9%	–	–	–	COc1ccc(-n2cc(CO[C@H]3O[C@H](CO)[C@@H](O)[C@H](O)[C@@H]3O)nn2)cc1
0.493	7.5	-0.18	> 3000	5.5%	–	–	–	OC[C@H]1O[C@H](n2cc(COc3ccccc3)nn2)[C@@H](O)[C@@H](O)[C@@H]1O
0.135	2.1	0.07	> 3000	9.8%	–	–	–	OC[C@H]1O[C@H](OCc2cn(C34CC5CC(CC(C5)C3)C4)nn2)[C@@H](O)[C@@H](O)[C@@H]1O
0.196	3	-0.21	> 3000	4%	216	2.8	–	OC[C@H]1O[C@H](OCCc2cn(-c3ccc(F)cc3)nn2)[C@@H](O)[C@@H](O)[C@@H]1O
0.42	6.4	0.2	> 2000	4%	299	3.9	–	Nc1ccc(-n2cc(CO[C@H]3O[C@H](CO)[C@@H](O)[C@H](O)[C@@H]3O)nn2)cc1
0.0656	–	1.65	> 3000	21%	–	1	–	CCCCCCCO[C@H]1O[C@H](CO)[C@@H](O)[C@H](O)[C@@H]1O
0.248	3.8	0.91	445 (≈ 1.38 mM)	11.5%	289	3.7	–	Cc1ccc(-c2cn([C@H]3O[C@H](CO)[C@@H](O)[C@H](O)[C@@H]3O)nn2)cc1
0.296	4.5	–	> 3000	–	–	–	–	O=C([O-])c1cccc(-n2cc(CO[C@H]3O[C@H](CO)[C@@H](O)[C@H](O)[C@@H]3O)nn2)c1.[Na+]
0.229	3.5	< -1	> 3000	11.8%	–	–	–	COc1cccc(Cn2cc(CCO[C@H]3O[C@H](CO)[C@@H](O)[C@H](O)[C@@H]3O)nn2)c1
0.144	2.2	1.45	159 (≈ 0.424 mM)	17.2%	249	3.2	–	OC[C@H]1O[C@H](n2cc(-c3ccc(C(F)(F)F)cc3)nn2)[C@@H](O)[C@@H](O)[C@@H]1O
0.333	5.1	< -1.5	1880 (≈ 5.82 mM)	impermeable	–	–	Not Active	OC[C@H]1O[C@H](Cn2cc(-c3cccnc3)nn2)[C@@H](O)[C@@H](O)[C@@H]1O
0.511	7.8	-0.4	> 3000	3.1%	–	–	–	COc1ccc(Cn2cc(CO[C@H]3O[C@H](CO)[C@@H](O)[C@H](O)[C@@H]3O)nn2)cc1
0.565	8.6	0.23	1490 (≈ 4.44 mM)	6.3%	–	–	–	Cc1ccc(-c2cn(C[C@H]3O[C@H](CO)[C@@H](O)[C@H](O)[C@@H]3O)nn2)cc1
0.327	5	-0.83	–	impermeable	–	–	–	OC[C@H]1O[C@H](Cn2cc(COc3ccccc3)nn2)[C@@H](O)[C@@H](O)[C@@H]1O
0.112	1.7	-0.3	> 3000	2.9%	–	–	–	O=[N+]([O-])c1ccc(-n2cc(CCO[C@H]3O[C@H](CO)[C@@H](O)[C@H](O)[C@@H]3O)nn2)cc1
0.639	9.7	0.68	> 3000	impermeable	–	–	–	OC[C@H]1O[C@H](Cn2cc(-c3cccc(Cl)c3)nn2)[C@@H](O)[C@@H](O)[C@@H]1O

IC50 [1] [µM]	Ratio IC50 [2]	logD at 2 h [3]	solubility thermodynamic at 24 h [4] [µg/mL]	R% [5]	IC50 ([6]; read-out: IC50) [µM]	Ratio IC50 (Escherichia coli)	IC50 [6]	Compound
0.216	3.3	-1.04	1380 (≈ 4.47 mM)	10.3%	–	–	–	OC[C@H]1O[C@H](n2cc(-c3cccnc3)nn2)[C@@H](O)[C@@H](O)[C@@H]1O
0.169	2.6	–	> 3000	–	–	–	–	O=C([O-])c1cncc(-n2cc(CO[C@H]3O[C@H](CO)[C@@H](O)[C@H](O)[C@@H]3O)nn2)c1.[Na+]
–	3.8	0.21	> 3000	6.4%	–	–	–	OC[C@H]1O[C@H](n2cc(-c3ccccc3)nn2)[C@@H](O)[C@@H](O)[C@@H]1O
0.07	1.1	0.24	> 3000	9.2%	–	–	Not Active	OC[C@H]1O[C@H](OCc2cn(-c3ccncc3)nn2)[C@@H](O)[C@@H](O)[C@@H]1O
0.153	2.3	< -1.5	> 3000	4.3%	277	3.6	–	OC[C@H]1O[C@H](OCCc2cn(-c3ccncc3)nn2)[C@@H](O)[C@@H](O)[C@@H]1O
0.348	5.3	0.18	> 3000	5.4%	–	–	–	OC[C@H]1O[C@H](OCc2cn(-c3cccc(F)c3)nn2)[C@@H](O)[C@@H](O)[C@@H]1O
0.207	3.2	–	> 3000	–	–	–	–	O=C([O-])c1ccc(-n2cc(CO[C@H]3O[C@H](CO)[C@@H](O)[C@H](O)[C@@H]3O)nn2)cc1.[Na+]
0.194	3	1.07	525 (≈ 1.35 mM)	impermeable	–	–	Not Active	OC[C@H]1O[C@H](Cn2cc(-c3ccc(C(F)(F)F)cc3)nn2)[C@@H](O)[C@@H](O)[C@@H]1O
0.778	11.9	-0.15	> 3000	4.6%	–	–	–	OC[C@H]1O[C@H](OCc2cn(-c3ccc(F)cc3)nn2)[C@@H](O)[C@@H](O)[C@@H]1O
0.667	10.2	-0.33	> 3000	3%	–	–	–	OC[C@H]1O[C@H](OCc2cn(Cc3ccccc3)nn2)[C@@H](O)[C@@H](O)[C@@H]1O
0.331	5.1	1.22	705 (≈ 2.06 mM)	13.2%	–	–	–	OC[C@H]1O[C@H](n2cc(-c3cccc(Cl)c3)nn2)[C@@H](O)[C@@H](O)[C@@H]1O
–	6.1	-0.16	2600 (≈ 6.8 mM)	4.9%	–	–	–	O=[N+]([O-])c1ccc(-n2cc(CO[C@H]3O[C@H](CO)[C@@H](O)[C@H](O)[C@@H]3O)nn2)cc1
0.56	8.5	-0.36	> 3000	7.8%	–	–	–	OC[C@H]1O[C@H](Cn2cc(-c3ccccc3)nn2)[C@@H](O)[C@@H](O)[C@@H]1O
1.9	29	–	–	–	–	–	–	CO[C@H]1O[C@H](CO)[C@@H](O)[C@H](O)[C@@H]1O
0.452	6.9	-0.38	> 3000	4%	–	–	–	COc1cccc(Cn2cc(CO[C@H]3O[C@H](CO)[C@@H](O)[C@H](O)[C@@H]3O)nn2)c1
